Assay results: ChEMBL document CHEMBL1921736, “Evaluation of new chalcone derivatives as polyphenol oxidase inhibitors” (Bioorg Med Chem Lett, 2011)
Activity calls are given as the source filed them. The calls are words filed in the database; no cut-off is given here.

Assays:
Musa acuminata [1] = assay: Inhibition of diphenolase activity of banana tyrosinase using catechol as substrate at 50 uM by spectrophotometry
Method in brief: (§1)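 Tyrosinase (PPO) extracted from banana, then purified on a Sepharose 4B-L-tyrosine-p-aminobenzoic acid affinity column; all purification steps at 25 °C. Activity measured with catechol as substrate by following the absorbance increase at 420 nm. Residual activity was followed over a range of inhibitor concentrations, and progress curves were compared with uninhibited enzyme activity.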

Musa acuminata [2] = assay: Activation of diphenolase activity of banana tyrosinase using catechol as substrate at 50 uM by spectrophotometry; method in brief: as §1
[3] = Inhibition of diphenolase activity of banana tyrosinase using catechol as substrate by spectrophotometry; design: species or system Musa acuminata; method in brief: as §1
[4] = Competitive inhibition of diphenolase activity of banana tyrosinase using catechol as substrate by Lineweaver-Burk double reciprocal plot analysis; design: species or system Musa acuminata; method in brief: as §1

| inhibition (Musa acuminata [1]) | Activity (Musa acuminata [2]) | IC50 [3] | Ki [4] | SMILES |
| --- | --- | --- | --- | --- |
| inactive | Active | – | – | Cc1ccc(NC(=O)Nc2ccc(C(=O)/C=C/c3ccc(Br)cc3)cc2)cc1 |
| inactive | Active | – | – | Cc1ccc(NC(=S)Nc2ccc(C(=O)/C=C/c3ccc(Cl)cc3)cc2)cc1 |
| inactive | Active | – | – | COc1ccc(/C=C/C(=O)c2ccc(NC(=O)Nc3ccccc3)cc2)cc1 |
| inactive | Active | – | – | O=C(Nc1ccccc1)Nc1ccc(C(=O)/C=C/c2ccc(Cl)cc2)cc1 |
| inactive | Active | – | – | COc1ccc(/C=C/C(=O)c2ccc(NC(=S)Nc3ccc(C)cc3)cc2)cc1 |
| inactive | Active | – | – | COc1ccc(/C=C/C(=O)c2ccc(NC(=O)Nc3ccc(C)cc3)cc2)cc1 |
| – | – | 134 nM | 67 nM | Cc1ccc(NC(=O)Nc2ccc(/C=C/C(=O)c3ccc(C)cc3)cc2)cc1 |
| – | – | 133 nM | 117 nM | O=C(Nc1ccc(F)cc1)Nc1ccc(/C=C/C(=O)c2ccc(Cl)cc2)cc1 |
| – | – | 177 nM | 125 nM | O=C(Nc1ccc(F)cc1)Nc1ccc(/C=C/C(=O)c2ccccc2)cc1 |
| inactive | Active | – | – | Cc1ccc(NC(=O)Nc2ccc(C(=O)/C=C/c3ccc(Cl)cc3)cc2)cc1 |
| inactive | Active | – | – | Cc1ccc(/C=C/C(=O)c2ccc(NC(=O)Nc3ccc(C)cc3)cc2)cc1 |
| inactive | Active | – | – | O=C(Nc1ccccc1)Nc1ccc(C(=O)/C=C/c2ccc(Br)cc2)cc1 |
| – | – | 241 nM | 57 nM | Cc1ccc(NC(=O)Nc2ccc(/C=C/C(=O)c3ccccc3)cc2)cc1 |
| – | – | 217 nM | 59 nM | Cc1ccc(C(=O)/C=C/c2ccc(NC(=O)Nc3ccc(F)cc3)cc2)cc1 |
| – | – | 152 nM | 59 nM | COc1cccc(NC(=O)Nc2ccc(/C=C/C(=O)c3ccc(Cl)cc3)cc2)c1 |
| – | – | 244 nM | 240 nM | COc1cccc(NC(=O)Nc2ccc(/C=C/C(=O)c3ccccc3)cc2)c1 |
| inactive | Active | – | – | COc1ccc(/C=C/C(=O)c2ccc(NC(=S)Nc3ccccc3)cc2)cc1 |
| – | – | 172 nM | 37 nM | O=C(Nc1ccccc1)Nc1ccc(/C=C/C(=O)c2ccccc2)cc1 |
| inactive | Active | – | – | O=C(/C=C/c1ccc(Cl)cc1)c1ccc(NC(=S)Nc2ccccc2)cc1 |
| inactive | Active | – | – | Cc1ccc(/C=C/C(=O)c2ccc(NC(=O)Nc3ccccc3)cc2)cc1 |
| – | – | 289 nM | 22 nM | COc1ccc(C(=O)/C=C/c2ccc(NC(=O)Nc3ccc(C)cc3)cc2)cc1 |
| – | – | 238 nM | 129 nM | Cc1ccc(NC(=O)Nc2ccc(/C=C/C(=O)c3ccc(Cl)cc3)cc2)cc1 |
